Results on ten compounds are retold here after ChEMBL document CHEMBL1127424, “7-azetidinylquinolones as antibacterial agents. 2. Synthesis and biological activity of 7-(2,3-disubstituted-1-azetidinyl)-4-oxoquinoline- and -1,8-naphthyridine-3-carboxylic acids. Properties and structure-activity relationships of quinolones with an azetidine moiety” (J Med Chem, 1994).

Converted amounts (≈) assume the structure as drawn.

Data set [1] can be described thus: Measured ionization constant (pKa). The format is physicochemical. Particulars: read-out: pKa1. In short, it runs like this:
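Spectrophotometric titration at 20 ± 1 °C, 0.1 M ionic strength, pH varied with H2SO4 or NaOH made up in the compound stock. Absorbance followed at compound-specific wavelengths chosen from 200–400 nm scans. pKa1 and pKa2 taken as the inflection points of the two-step absorbance vs pH curve.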

Data set [2] is described as follows: HPLC capacity factor (k'). The format is ADME. In short, it runs like this:
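Ion-pair reversed-phase HPLC on ODS-2 (10 μm) at 45 °C. Mobile phase: 10 mM sodium heptanesulfonate plus 50 mM KH2PO4 (pH 3.5)–methanol 45:55, 1 mL/min. Samples at 100 μg/mL in DMF, injected in duplicate, UV 280 nm. k' = (tR − t0)/t0.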

The test system of data set [3] is Escherichia coli. The data set can be described thus: In vitro minimum inhibitory concentration for Escherichia coli ATCC 10799. The format is functional. The procedure, abridged:
(§1)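 Serial 2-fold agar dilution in Mueller Hinton medium, run alongside a reference quinolone. Inoculum adjusted to 10⁸ cfu/mL; compound range 0.007–16 μg/mL.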

The test system of data set [4] is Morganella morganii. The data set can be described thus: In vitro minimum inhibitory concentration for Morganella morganii ATCC 8019. The format is functional. The procedure, abridged:
as §1

The subject of data set [5] is Proteus vulgaris. The experiment in a line: In vitro minimum inhibitory concentration for Proteus vulgaris ATCC 8427. The format is functional. In short, it runs like this:
as §1

For data set [6], the system named is Bacillus subtilis. The data set can be described thus: In vitro minimum inhibitory concentration for Bacillus subtilis ATCC 6633. The format is functional. In short, it runs like this:
as §1

The test system of data set [7] is Klebsiella pneumoniae. The data set can be described thus: In vitro minimum inhibitory concentration to inhibit Klebsiella pneumoniae ATCC 10031. The format is functional. The procedure, abridged:
as §1

For data set [8], the system named is Staphylococcus epidermidis. The data set can be described thus: In vitro minimum inhibitory concentration for Staphylococcus epidermidis ATCC 155-1. The format is functional. In short, it runs like this:
as §1

For data set [9], the system named is Bacillus cereus. The experiment in a line: In vitro minimum inhibitory concentration for Bacillus cereus ATCC 11778. The format is functional. In short, it runs like this: as §1
Data set [10] concerns Enterococcus faecalis. The data set can be described thus: In vitro minimum inhibitory concentration for Streptococcus faecalis ATCC 10541. The format is functional. The procedure, abridged: as §1
For data set [11], the system named is Pseudomonas aeruginosa. The experiment in a line: In vitro minimum inhibitory concentration for Pseudomonas aeruginosa ATCC 10145. The format is functional. In short, it runs like this: as §1
In data set [12] the test system is Staphylococcus aureus. The experiment in a line: In vitro minimum inhibitory concentration for Staphylococcus aureus ATCC 25178. The format is functional. In short, it runs like this:
as §1

The subject of data set [13] is Enterobacter cloacae. The data set can be described thus: In vitro minimum inhibitory concentration for Enterobacter cloacae ATCC 23355. The format is functional.

Consider `Nc1c(F)c(N2CC(N)C2)c(F)c2c1c(=O)c(C(=O)O)cn2C1CC1`, for which the pKa in data set [1] came out at 6.65. The “Log k'” value in [2] is -0.0505.
What is called MIC is the least concentration at which growth counts as inhibited. As for `CC[C@H]1[C@@H](O)CN1c1cc2c(cc1F)c(=O)c(C(=O)O)cn2C1CC1`, the minimal inhibitory concentration (MIC) in [3] was 2 µg/mL (≈ 5.77 µM); in data set [4], 1 µg/mL (≈ 2.89 µM); in data set [5], 0.5 µg/mL (≈ 1.44 µM); in [6] it was 0.06 µg/mL (≈ 0.173 µM); in data set [7] it was 0.5 µg/mL (≈ 1.44 µM); in data set [8], 0.5 µg/mL (≈ 1.44 µM). Further, the MIC in data set [9] turned out to be 1 µg/mL (≈ 2.89 µM); in [10] it was 8 µg/mL (≈ 23.1 µM); in data set [11], 8 µg/mL (≈ 23.1 µM); in data set [12], 1 µg/mL (≈ 2.89 µM); in data set [13], 0.5 µg/mL (≈ 1.44 µM). The “Log k'” value in data set [2] was 0.529.
Consider `C[C@@H]1[C@@H](O)CN1c1cc2c(cc1F)c(=O)c(C(=O)O)cn2C1CC1`, for which the MIC was 0.25 µg/mL (≈ 0.752 µM) in [3]; 0.25 µg/mL (≈ 0.752 µM) in [4]; 0.06 µg/mL (≈ 0.181 µM) in data set [5]; 0.015 µg/mL (≈ 0.0451 µM) in data set [6]; 0.015 µg/mL (≈ 0.0451 µM) in [7]; 0.06 µg/mL (≈ 0.181 µM) in data set [8]. Further, the MIC in [9] came out at 0.06 µg/mL (≈ 0.181 µM); in data set [10] it was 2 µg/mL (≈ 6.02 µM); in data set [11] it was 2 µg/mL (≈ 6.02 µM); in [12], 0.12 µg/mL (≈ 0.361 µM); in [13], 0.12 µg/mL (≈ 0.361 µM). Besides, in data set [2], the “Log k'” value stood at 0.407.
`CCn1cc(C(=O)O)c(=O)c2cc(F)c(N3C[C@@H](N)[C@@H]3C)cc21`: the MIC was 0.25 µg/mL (≈ 0.783 µM) in data set [3]; 0.25 µg/mL (≈ 0.783 µM) in data set [4]; 1 µg/mL (≈ 3.13 µM) in data set [5]; 0.12 µg/mL (≈ 0.376 µM) in data set [6]; 0.06 µg/mL (≈ 0.188 µM) in [7]; 0.25 µg/mL (≈ 0.783 µM) in data set [8]. For the same compound, the minimal inhibitory concentration (MIC) in data set [9] is 1 µg/mL (≈ 3.13 µM); in data set [10] it was 2 µg/mL (≈ 6.26 µM); in data set [11] it was 2 µg/mL (≈ 6.26 µM); in data set [12], 1 µg/mL (≈ 3.13 µM); in [13], 0.12 µg/mL (≈ 0.376 µM). The “Log k'” value in data set [2] was -0.0915.
As for `NC1CN(c2cc3c(cc2F)c(=O)c(C(=O)O)cn3C2CC2)C1`, the pKa in [1] was 6.49. In data set [2], the “Log k'” value is recorded as -0.0607.
For `C[C@H]1[C@H](N)CN1c1c(F)cc2c(=O)c(C(=O)O)cn(C(C)(C)C)c2c1F`, the minimum inhibitory concentration (MIC) in data set [3] is 0.25 µg/mL (≈ 0.684 µM); in [4] it was 0.25 µg/mL (≈ 0.684 µM); in [5], 0.25 µg/mL (≈ 0.684 µM); in data set [6], 0.06 µg/mL (≈ 0.164 µM); in data set [7] it was 0.06 µg/mL (≈ 0.164 µM); in [8], 0.25 µg/mL (≈ 0.684 µM). Further, the MIC was determined as 0.25 µg/mL (≈ 0.684 µM) in [9]; 0.5 µg/mL (≈ 1.37 µM) in [10]; 2 µg/mL (≈ 5.47 µM) in [11]; 0.25 µg/mL (≈ 0.684 µM) in [12]; 0.25 µg/mL (≈ 0.684 µM) in data set [13]. In [2], the “Log k'” value came to 0.262.
In the case of `C[C@H]1[C@@H](O)CN1c1cc2c(cc1F)c(=O)c(C(=O)O)cn2C1CC1`, the MIC was determined as 0.5 µg/mL (≈ 1.5 µM) in [3]; 0.5 µg/mL (≈ 1.5 µM) in data set [4]; 0.25 µg/mL (≈ 0.752 µM) in data set [5]; 0.015 µg/mL (≈ 0.0451 µM) in data set [6]; 0.25 µg/mL (≈ 0.752 µM) in data set [7]; 0.25 µg/mL (≈ 0.752 µM) in data set [8]. In addition, the MIC came out at 0.25 µg/mL (≈ 0.752 µM) in [9]; 2 µg/mL (≈ 6.02 µM) in [10]; 4 µg/mL (≈ 12 µM) in data set [11]; 0.25 µg/mL (≈ 0.752 µM) in [12]; 0.25 µg/mL (≈ 0.752 µM) in data set [13]. Further, the “Log k'” value in data set [2] is 0.3299.
In the case of `NC1CN(c2c(F)cc3c(=O)c(C(=O)O)cn(C4CC4)c3c2Cl)C1`, in [1], the pKa worked out at 5.96. For the same compound, the “Log k'” value in data set [2] is -0.0264.
Take `C[C@H]1N(c2cc3c(cc2F)c(=O)c(C(=O)O)cn3C2CC2)C[C@]1(C)O`: the minimal inhibitory concentration (MIC) in data set [3] worked out at 0.25 µg/mL (≈ 0.722 µM); in data set [4], 0.5 µg/mL (≈ 1.44 µM); in [5], 0.25 µg/mL (≈ 0.722 µM); in data set [6], 0.03 µg/mL (≈ 0.0866 µM); in data set [7], 0.12 µg/mL (≈ 0.346 µM); in [8], 0.12 µg/mL (≈ 0.346 µM). Also, the MIC in data set [9] was found to be 0.12 µg/mL (≈ 0.346 µM); in data set [10] it was 2 µg/mL (≈ 5.77 µM); in data set [11] it was 2 µg/mL (≈ 5.77 µM); in data set [12] it was 0.25 µg/mL (≈ 0.722 µM); in data set [13], 0.25 µg/mL (≈ 0.722 µM). The “Log k'” value in [2] came out at 0.599.
Consider `C[C@@H]1[C@@H](O)CN1c1c(F)cc2c(=O)c(C(=O)O)cn(C3CC3)c2c1F`, for which the MIC was 0.25 µg/mL (≈ 0.714 µM) in data set [3]; 0.25 µg/mL (≈ 0.714 µM) in data set [4]; 0.12 µg/mL (≈ 0.343 µM) in data set [5]; 0.015 µg/mL (≈ 0.0428 µM) in data set [6]; 0.015 µg/mL (≈ 0.0428 µM) in data set [7]; 0.06 µg/mL (≈ 0.171 µM) in data set [8]. The MIC was found to be 0.06 µg/mL (≈ 0.171 µM) in data set [9]; 1 µg/mL (≈ 2.85 µM) in data set [10]; 2 µg/mL (≈ 5.71 µM) in data set [11]; 0.12 µg/mL (≈ 0.343 µM) in [12]; 0.12 µg/mL (≈ 0.343 µM) in data set [13]. Also, in data set [2], the “Log k'” value is 0.518.
